These results are taken from ChEMBL document CHEMBL4346670, “Discovery of Novel Janus Kinase (JAK) and Histone Deacetylase (HDAC) Dual Inhibitors for the Treatment of Hematological Malignancies” (J Med Chem, 2019).

For data set [1], the target named is Cyclin-dependent kinase 6 (Homo sapiens) (UniProt Q00534). The data set can be described thus: Inhibition of recombinant human CDK6 at 20 nM using Ulight-CFFKNIVTPRTPPPSQGK-amide as substrate measured after 60 mins by LANCE assay relative to control. The gist of the method: (§1)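 Single-concentration screen within an 85-kinase panel run by a contract lab, with each compound tested at 20 nM and 200 nM. Human recombinant enzymes were used. Activity was quantified as phosphorylation of a peptide substrate read by LANCE time-resolved detection, and inhibition was expressed relative to control, using the same format as the JAK assay.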

The target of data set [2] is Testis-specific serine/threonine-protein kinase 1 (Homo sapiens) (UniProt Q9BXA7). The data set can be described thus: Inhibition of recombinant human TSSK1 at 20 nM using Ulight-RRRSLLE as substrate measured after 60 mins by LANCE method relative to control.
For data set [3], the target named is cAMP-dependent protein kinase catalytic subunit PRKX (Homo sapiens) (UniProt P51817). Description: Inhibition of recombinant human PRKX at 20 nM using Ulight-RRRSLLE as substrate measured after 30 mins by LANCE method relative to control.
The target of data set [4] is Vascular endothelial growth factor receptor 1 (Homo sapiens) (UniProt P17948). The data set can be described thus: Inhibition of recombinant human FLT1 at 200 nM using Ulight-TK peptide as substrate measured after 15 mins by LANCE method relative to control. The gist of the method: as §1
The target of data set [5] is Vascular endothelial growth factor receptor 3 (Homo sapiens) (UniProt P35916). Description: Inhibition of recombinant human FLT4 at 20 nM using Ulight-CAGAGAIETDKEYYTVKD as substrate measured after 90 mins by LANCE method relative to control. The gist of the method:
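Part of an 85-kinase selectivity panel run by a contract lab. The test compound was screened at 20 nM and 200 nM against human recombinant kinases. Activity was quantified as phosphorylation of a ULight-labelled peptide substrate, read by LANCE detection. Percent inhibition was taken relative to control. The method is the same one used for JAKs.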

Data set [6] has as its target Serine/threonine-protein kinase DCLK1 (Homo sapiens) (UniProt O15075). Description: Inhibition of recombinant human DCAMKL1 at 200 nM using CREBtide as substrate measured after 60 mins by LANCE method relative to control. In a few lines: as §1
A short description of data set [7]: Half life in rat liver microsomes at 1 uM in presence of NADPH cofactor for phase 1 metabolism and measured upto 60 mins by LC-MS/MS analysis. Type of data set: ADME, Microsome. The gist of the method: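 Liver microsomes (rat or human) incubated with compound at 37 °C, with NADPH for phase I or UDPGA for phase II. Reactions stopped in acetonitrile at set time points, vortexed 5 min, stored at -80 °C. Parent remaining in supernatant measured by LC-MS/MS. t1/2 = -0.693/k, with k the slope of ln fraction remaining versus time.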

Data set [8] concerns the target Ribosomal protein S6 kinase alpha-4 (Homo sapiens) (UniProt O75676). Description: Inhibition of recombinant human MSK2 at 20 nM using biotinyl-beta […] AAAARARTSSFAEPG after 15 mins by HTRF method relative to control.
The species named for a further data set is Homo sapiens. The data set can be described thus: Inhibition of recombinant human PKA at 20 nM using Ulight-RRRSLLE peptide as substrate measured after 10 mins by LANCE assay relative to control.
Data set [9] is described as follows: MRT (0 to t) in CD1(ICR) mouse at 1 mg/kg, ip by LC-MS/MS analysis. Particulars: in vivo. In kind it is ADME, organism-based.
Data set [10] can be described thus: MRT (0 to t) in CD1(ICR) mouse at 1 mg/kg, iv by LC-MS/MS analysis. The conditions noted are these: in vivo. Type of data set: ADME, organism-based.
The target in data set [11] is Hepatocyte growth factor receptor (Homo sapiens) (UniProt P08581). The data set can be described thus: Inhibition of recombinant human c-MET at 200 nM using Ulight-CAGAGAIETDKEYYTVKD as substrate measured after 60 mins by LANCE method relative to control.

Chain of Vascular endothelial growth factor receptor 1 (Homo sapiens) (P17948 whole entry): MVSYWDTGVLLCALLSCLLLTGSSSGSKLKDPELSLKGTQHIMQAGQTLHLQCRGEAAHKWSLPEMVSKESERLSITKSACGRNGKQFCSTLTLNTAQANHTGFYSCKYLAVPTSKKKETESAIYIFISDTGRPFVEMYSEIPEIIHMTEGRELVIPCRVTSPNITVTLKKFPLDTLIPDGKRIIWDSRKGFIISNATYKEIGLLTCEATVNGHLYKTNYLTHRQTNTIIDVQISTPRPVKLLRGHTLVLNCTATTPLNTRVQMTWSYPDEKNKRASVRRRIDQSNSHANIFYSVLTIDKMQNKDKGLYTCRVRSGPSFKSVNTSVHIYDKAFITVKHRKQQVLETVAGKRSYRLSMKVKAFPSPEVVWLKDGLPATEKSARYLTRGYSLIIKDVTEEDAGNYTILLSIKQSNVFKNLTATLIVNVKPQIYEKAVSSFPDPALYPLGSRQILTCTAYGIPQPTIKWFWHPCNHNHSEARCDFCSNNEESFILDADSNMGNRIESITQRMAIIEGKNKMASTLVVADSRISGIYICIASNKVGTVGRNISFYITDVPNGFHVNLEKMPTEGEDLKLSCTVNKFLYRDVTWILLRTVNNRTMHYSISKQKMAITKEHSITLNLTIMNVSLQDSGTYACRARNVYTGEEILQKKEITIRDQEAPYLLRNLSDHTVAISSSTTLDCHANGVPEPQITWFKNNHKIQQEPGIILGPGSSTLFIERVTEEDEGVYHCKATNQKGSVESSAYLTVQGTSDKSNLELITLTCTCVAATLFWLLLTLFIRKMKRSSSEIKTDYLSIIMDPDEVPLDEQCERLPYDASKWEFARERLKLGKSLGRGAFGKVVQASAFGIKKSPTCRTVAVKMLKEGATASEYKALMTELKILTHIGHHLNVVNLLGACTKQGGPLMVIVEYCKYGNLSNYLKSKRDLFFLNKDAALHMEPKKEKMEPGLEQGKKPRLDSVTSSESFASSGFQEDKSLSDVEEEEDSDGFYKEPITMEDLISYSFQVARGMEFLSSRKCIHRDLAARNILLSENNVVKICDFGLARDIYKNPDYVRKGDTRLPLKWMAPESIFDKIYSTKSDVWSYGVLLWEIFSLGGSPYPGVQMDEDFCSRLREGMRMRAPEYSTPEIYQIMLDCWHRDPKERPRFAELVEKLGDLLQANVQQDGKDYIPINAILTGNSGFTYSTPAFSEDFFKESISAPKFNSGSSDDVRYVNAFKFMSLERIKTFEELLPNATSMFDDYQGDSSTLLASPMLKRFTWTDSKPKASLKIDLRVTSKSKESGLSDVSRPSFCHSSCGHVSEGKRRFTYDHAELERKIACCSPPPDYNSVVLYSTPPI
Chain of Serine/threonine-protein kinase DCLK1 (Homo sapiens) (O15075 whole entry): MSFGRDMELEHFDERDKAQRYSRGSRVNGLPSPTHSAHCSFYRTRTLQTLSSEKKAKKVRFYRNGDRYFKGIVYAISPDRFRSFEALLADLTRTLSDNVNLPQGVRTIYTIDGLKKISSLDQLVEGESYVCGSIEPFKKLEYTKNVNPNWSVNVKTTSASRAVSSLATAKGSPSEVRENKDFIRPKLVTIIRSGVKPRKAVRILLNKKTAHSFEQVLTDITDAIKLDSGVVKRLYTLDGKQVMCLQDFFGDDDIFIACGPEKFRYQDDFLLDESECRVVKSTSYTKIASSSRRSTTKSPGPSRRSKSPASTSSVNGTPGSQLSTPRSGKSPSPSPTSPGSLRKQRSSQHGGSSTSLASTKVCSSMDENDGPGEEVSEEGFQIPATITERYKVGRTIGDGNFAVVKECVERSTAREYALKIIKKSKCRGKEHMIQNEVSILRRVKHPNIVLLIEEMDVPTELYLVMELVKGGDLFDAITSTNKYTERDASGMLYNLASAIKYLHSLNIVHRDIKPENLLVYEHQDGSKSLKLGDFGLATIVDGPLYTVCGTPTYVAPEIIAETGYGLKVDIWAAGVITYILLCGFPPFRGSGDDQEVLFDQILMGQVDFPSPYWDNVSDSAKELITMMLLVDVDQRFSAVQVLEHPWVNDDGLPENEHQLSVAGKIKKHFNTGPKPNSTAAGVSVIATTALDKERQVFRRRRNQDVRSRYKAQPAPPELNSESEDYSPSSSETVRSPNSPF
Chain of Cyclin-dependent kinase 6 (Homo sapiens) (Q00534 whole entry): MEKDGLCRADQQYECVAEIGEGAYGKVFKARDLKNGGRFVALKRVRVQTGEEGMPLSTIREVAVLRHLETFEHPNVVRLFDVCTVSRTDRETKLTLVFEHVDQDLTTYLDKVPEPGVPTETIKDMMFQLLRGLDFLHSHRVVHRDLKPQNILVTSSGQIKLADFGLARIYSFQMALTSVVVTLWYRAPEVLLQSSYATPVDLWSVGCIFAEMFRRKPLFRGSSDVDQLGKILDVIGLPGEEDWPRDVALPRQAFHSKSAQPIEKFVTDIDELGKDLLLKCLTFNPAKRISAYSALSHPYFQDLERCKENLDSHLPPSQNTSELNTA
Chain of cAMP-dependent protein kinase catalytic subunit PRKX (Homo sapiens) (P51817 whole entry): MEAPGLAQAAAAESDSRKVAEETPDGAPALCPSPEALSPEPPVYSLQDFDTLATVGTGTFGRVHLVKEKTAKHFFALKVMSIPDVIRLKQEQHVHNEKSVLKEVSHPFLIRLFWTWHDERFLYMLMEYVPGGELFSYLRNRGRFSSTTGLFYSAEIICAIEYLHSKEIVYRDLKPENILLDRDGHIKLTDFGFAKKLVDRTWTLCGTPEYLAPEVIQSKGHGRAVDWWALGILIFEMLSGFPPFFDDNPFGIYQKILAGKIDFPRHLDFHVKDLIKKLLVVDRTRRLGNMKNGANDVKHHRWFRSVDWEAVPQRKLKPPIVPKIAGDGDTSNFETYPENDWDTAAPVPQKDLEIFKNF
Chain of Ribosomal protein S6 kinase alpha-4 (Homo sapiens) (O75676 whole entry, looked up): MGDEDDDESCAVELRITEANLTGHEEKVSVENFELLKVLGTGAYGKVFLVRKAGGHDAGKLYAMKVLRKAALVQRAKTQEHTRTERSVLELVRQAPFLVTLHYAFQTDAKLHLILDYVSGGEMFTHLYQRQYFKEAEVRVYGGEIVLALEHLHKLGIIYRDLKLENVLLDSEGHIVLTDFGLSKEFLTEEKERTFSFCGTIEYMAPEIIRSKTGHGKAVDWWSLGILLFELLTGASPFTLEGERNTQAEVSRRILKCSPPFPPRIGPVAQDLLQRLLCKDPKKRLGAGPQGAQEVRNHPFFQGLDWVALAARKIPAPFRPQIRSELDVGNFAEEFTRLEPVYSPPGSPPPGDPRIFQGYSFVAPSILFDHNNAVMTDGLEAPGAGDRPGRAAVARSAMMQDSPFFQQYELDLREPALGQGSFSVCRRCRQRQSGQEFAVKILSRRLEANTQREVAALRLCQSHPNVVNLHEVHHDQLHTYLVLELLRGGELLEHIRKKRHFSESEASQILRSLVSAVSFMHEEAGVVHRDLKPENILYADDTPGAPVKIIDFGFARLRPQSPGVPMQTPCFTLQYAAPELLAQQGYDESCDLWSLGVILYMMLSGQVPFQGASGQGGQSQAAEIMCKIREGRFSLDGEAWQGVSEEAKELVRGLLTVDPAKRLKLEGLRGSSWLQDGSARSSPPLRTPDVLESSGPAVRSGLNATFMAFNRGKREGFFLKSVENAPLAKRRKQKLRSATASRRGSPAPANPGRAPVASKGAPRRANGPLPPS
Chain of Testis-specific serine/threonine-protein kinase 1 (Homo sapiens) (Q9BXA7 whole entry): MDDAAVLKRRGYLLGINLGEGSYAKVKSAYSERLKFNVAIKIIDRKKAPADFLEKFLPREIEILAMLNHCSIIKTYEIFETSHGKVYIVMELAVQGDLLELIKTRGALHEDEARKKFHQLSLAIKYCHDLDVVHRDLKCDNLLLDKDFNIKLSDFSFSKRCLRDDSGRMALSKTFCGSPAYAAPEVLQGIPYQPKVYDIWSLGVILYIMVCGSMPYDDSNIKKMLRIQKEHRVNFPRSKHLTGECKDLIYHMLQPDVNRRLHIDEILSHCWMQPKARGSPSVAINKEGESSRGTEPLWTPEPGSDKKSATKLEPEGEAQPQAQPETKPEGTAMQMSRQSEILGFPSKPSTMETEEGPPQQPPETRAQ

Turning to `O=C(CCCCCn1cc(Nc2ncc(Cl)c(Nc3ccc(Cl)cc3)n2)cn1)NO`, the inhibition was 10% in data set [1]; -3% in data set [2]; -1% in data set [3]; 61% in data set [4]; 38% in [5]; 9% in data set [6]. Besides, the values for the inhibition (in [8]; in the data set listed under Homo sapiens; in data set [11]) were -2%, -10% and 37%, respectively. For the same compound, the half-life at 1 µM in [7] came out at 14.6 min. Also, the MRT last in data set [9] amounted to 21.6 min; in data set [10], 16.2 min.
